Test results from ChEMBL document CHEMBL4346672, “Antimicrobial and KPC/AmpC inhibitory activity of functionalized benzosiloxaboroles” (Eur J Med Chem, 2019).
In brackets after ≈: the same amount, converted by molar mass.

Legend:
Klebsiella pneumoniae = assay: Inhibition of beta lactamase KPC-2 in Klebsiella pneumoniae 75 assessed as potentiation of meropenem-induced antibacterial activity by measuring meropenem MIC at 16 mg/L incubated for 18 hrs by broth dilution method (reference value: […] mg/L)
Acinetobacter baumannii = assay: Inhibition of beta lactamase OXA-24 in Acinetobacter baumannii 181 assessed as potentiation of meropenem-induced antibacterial activity by measuring meropenem MIC at 16 mg/L incubated for 18 hrs by broth dilution method (reference value: […] mg/L)
Pseudomonas aeruginosa = assay: Inhibition of beta lactamase AmpC in Pseudomonas aeruginosa MUW 700 assessed as potentiation of ceftazidime-induced antibacterial activity by measuring diameter of zone inhibition at 0.3 mg incubated for 18 hrs in presence of 30 ug ceftazidime by CLSI disc diffusion method (Rvb=11 mm)
Summary of the method: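 AmpC combination disc test on Mueller-Hinton agar, following EUCAST guidance and Yagi et al. Inhibition zones were compared between a CAZ-30 disc and a ceftazidime disc plus agent or PBA, each at 0.3 mg per disc. Plates were incubated at 35 °C for 18 h. A zone difference of at least 5 mm was counted as inhibition.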

Enterococcus faecium = assay: Bactericidal activity against Enterococcus faecium ATCC 6057 measured after 18 hrs by CLSI broth dilution method; type: functional; settings: ATCC 6057, 18 h
Summary of the method: (§1)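 Strains stored at -80 °C and subcultured twice on tryptic soy agar before testing. Compounds dissolved in DMSO. […] MBC then determined per CLSI recommendations.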

[1] = system: Bordetella bronchiseptica; assay: Bactericidal activity against Bordetella bronchiseptica ATCC 4617 measured after 18 hrs by CLSI broth dilution method; type: functional; settings: ATCC 4617, 18 h; summary of the method: as §1
Burkholderia cepacia = assay: Bactericidal activity against Burkholderia cepacia ATCC 25416 measured after 18 hrs by CLSI broth dilution method; type: functional; settings: ATCC 25416, 18 h; summary of the method: as §1

Row | SMILES | MIC (Klebsiella pneumoniae) [µg/mL] | MIC (Acinetobacter baumannii) [µg/mL] | inhibition zone (IZ) (Pseudomonas aeruginosa) [mm] | MBC (Enterococcus faecium) [µg/mL] | MBC [1] [µg/mL] | MBC (Burkholderia cepacia) [µg/mL]
1 | C[Si]1(C)OB(O)c2c(F)c(F)c(F)c(F)c21 | 32 | > 64 | 11 | – | – | –
2 | C[Si]1(C)OB(O)c2ccc(F)c(F)c21 | 32 | > 64 | 14 | – | – | –
3 | C[Si]1(C)OB(O)c2ccc(B(O)O)cc21 | 16 | > 64 | 18 | 400 (≈ 1800 µM) | – | –
4 | C[Si]1(C)OB(O)c2cc3c(c(F)c21)COB3O | 32 | > 64 | 16 | – | – | –
5 | C[Si]1(C)OB(O)c2ccc(C(F)(F)F)cc21 | – | – | – | 50 (≈ 203 µM) | – | –
6 | C[Si]1(C)OB(O)c2c(F)c3c(c(F)c21)B(O)OC3 | 32 | > 64 | 11 | – | 400 (≈ 1480 µM) | 100 (≈ 371 µM)
